Measurements from ChEMBL document CHEMBL1134857, “The synthesis and biological evaluation of a novel series of antimicrobials of the oxazolidinone class” (Bioorg Med Chem Lett, 2002).
≈ marks a conversion by molar mass, not a printed value.

Columns and labels:
Staphylococcus aureus = test: Minimum inhibitory concentration measured against Staphylococcus aureus; type: functional
Moraxella catarrhalis = test: Minimum inhibitory concentration measured against Moraxella catarrhalis; type: functional
[1] = system: Staphylococcus epidermidis; test: Minimum inhibitory concentration measured against Staphylococcus epidermidis; type: functional
Enterococcus faecium = test: Minimum inhibitory concentration measured against Enterococcus faecium; type: functional
Streptococcus pneumoniae = test: Minimum inhibitory concentration measured against Streptococcus pneumoniae; type: functional
[2] = biological target: T1, Amine oxidase [flavin-containing] B (Rattus norvegicus, UniProt P19643); test: Inhibition of Monoamine oxidase B in rat primary hepatocytes; type: cell-based, Hepatocyte
T1 sequence (P19643 whole entry): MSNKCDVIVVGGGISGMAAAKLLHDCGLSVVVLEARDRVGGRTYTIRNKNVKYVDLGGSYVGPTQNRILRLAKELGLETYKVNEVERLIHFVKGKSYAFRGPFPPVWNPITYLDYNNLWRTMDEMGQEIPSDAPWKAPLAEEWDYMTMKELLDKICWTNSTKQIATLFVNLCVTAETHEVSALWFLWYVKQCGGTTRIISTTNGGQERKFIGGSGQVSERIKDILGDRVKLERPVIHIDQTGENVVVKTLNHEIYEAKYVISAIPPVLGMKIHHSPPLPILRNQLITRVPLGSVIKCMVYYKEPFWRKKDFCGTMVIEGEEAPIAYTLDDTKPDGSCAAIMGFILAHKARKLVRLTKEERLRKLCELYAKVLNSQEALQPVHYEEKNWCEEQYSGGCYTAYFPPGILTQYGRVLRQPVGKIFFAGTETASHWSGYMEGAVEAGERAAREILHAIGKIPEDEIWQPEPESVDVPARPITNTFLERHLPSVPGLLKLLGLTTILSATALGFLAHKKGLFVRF

Rattus norvegicus = species: Rattus norvegicus; test: Inhibition of mitochondrial protein synthesis (MPS) in rat heart mitochondria; type: functional
In short: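 Rat heart mitochondria were incubated at 1 mg/mL protein (Bradford) in buffer with translation components (ADP, amino acids). Incorporation of S35 methionine was followed for 1 h at 30 °C, then quenched with cold 5% TCA/5 mM methionine. Triplicate aliquots were filtered, washed and counted. Compounds were tested at 6–7 concentrations, ≤1% organic. IC50 came from the linear portion of the percent-of-control curve, as the mean of ≥2 experiments.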

[3] = biological target: T1, Amine oxidase [flavin-containing] B; test: Compound was evaluated for inhibition of Mono aminoxidase B in rat primary hepatocytes; type: cell-based, Hepatocyte

MIC (Staphylococcus aureus) [µg/mL]	MIC (Moraxella catarrhalis) [µg/mL]	MIC [1] [µg/mL]	MIC (Enterococcus faecium) [µg/mL]	MIC (Streptococcus pneumoniae) [µg/mL]	IC50 [2] [µM]	IC50 (Rattus norvegicus) [µM]	Compound	IC50 [3] [µM]
8 (≈ 27 µM)	32 (≈ 108 µM)	8 (≈ 27 µM)	8 (≈ 27 µM)	2 (≈ 6.75 µM)	–	–	CC(=O)NC[C@H]1CN(c2ccc(/C=C\F)c(F)c2)C(=O)O1	–
1 (≈ 2.08 µM)	2 (≈ 4.16 µM)	0.5 (≈ 1.04 µM)	0.5 (≈ 1.04 µM)	0.5 (≈ 1.04 µM)	–	–	CC(=O)NC[C@H]1CN(c2ccc(/C=C(\Br)c3ccc(C(C)=O)s3)c(F)c2)C(=O)O1	–
> 128	> 128	128 (≈ 322 µM)	> 128	2 (≈ 5.03 µM)	> 300	> 300	CC(=O)NC[C@H]1CN(c2ccc(/C=C(\F)c3cccc(C#N)c3)c(F)c2)C(=O)O1	–
0.5 (≈ 1.21 µM)	> 128	1 (≈ 2.41 µM)	2 (≈ 4.83 µM)	1 (≈ 2.41 µM)	> 300	69	CC(=O)NC[C@H]1CN(c2ccc(/C=C(\F)c3cccc(C(C)=O)c3)c(F)c2)C(=O)O1	–
4 (≈ 8.16 µM)	64 (≈ 131 µM)	2 (≈ 4.08 µM)	2 (≈ 4.08 µM)	2 (≈ 4.08 µM)	–	–	CC(=O)NC[C@H]1CN(c2ccc(/C=C(\Br)c3cccc(NC(C)=O)c3)c(F)c2)C(=O)O1	–
2 (≈ 4.21 µM)	4 (≈ 8.42 µM)	1 (≈ 2.1 µM)	1 (≈ 2.1 µM)	1 (≈ 2.1 µM)	–	–	CC(=O)NC[C@H]1CN(c2ccc(/C=C(\Br)c3cccc(C(C)=O)c3)c(F)c2)C(=O)O1	–
32	64	16	32	8	21	54	CC(=O)NC[C@H]1CN(c2ccc(/C=C(\Br)c3c(C)oc[n+]3C)c(F)c2)C(=O)O1	–
1 (≈ 2.5 µM)	64 (≈ 160 µM)	0.5 (≈ 1.25 µM)	1 (≈ 2.5 µM)	4 (≈ 9.99 µM)	> 300	9.9	CC(=O)NC[C@H]1CN(c2ccc(/C=C(\F)c3cccc(C=O)c3)c(F)c2)C(=O)O1	–
4 (≈ 11.3 µM)	16 (≈ 45 µM)	2 (≈ 5.63 µM)	2 (≈ 5.63 µM)	16 (≈ 45 µM)	59	7.8	CC(=O)NC[C@H]1CN(c2ccc(/C=C/c3cccnc3)c(F)c2)C(=O)O1	–
16 (≈ 36.9 µM)	128 (≈ 295 µM)	16 (≈ 36.9 µM)	16 (≈ 36.9 µM)	2 (≈ 4.62 µM)	< 9.4	> 300	CC(=O)NC[C@H]1CN(c2ccc(/C=C(\Br)c3ccccc3)c(F)c2)C(=O)O1	–
1 (≈ 2.51 µM)	4 (≈ 10 µM)	0.5 (≈ 1.26 µM)	1 (≈ 2.51 µM)	≤ 0.125	> 300	< 0.1	CC(=O)NC[C@H]1CN(c2ccc(/C=C(\F)c3cncc(C#N)c3)c(F)c2)C(=O)O1	–
8 (≈ 16.3 µM)	> 128	8 (≈ 16.3 µM)	4 (≈ 8.14 µM)	32 (≈ 65.1 µM)	> 300	150	COC(=O)c1cccc(/C(Br)=C/c2ccc(N3C[C@H](CNC(C)=O)OC3=O)cc2F)c1	–
0.5 (≈ 1.08 µM)	1 (≈ 2.17 µM)	0.25 (≈ 0.542 µM)	0.5 (≈ 1.08 µM)	1 (≈ 2.17 µM)	> 300	33	CC(=O)NC[C@H]1CN(c2ccc(/C=C(\Br)c3cccc(C=O)c3)c(F)c2)C(=O)O1	–
8 (≈ 17.2 µM)	32 (≈ 68.9 µM)	4 (≈ 8.62 µM)	2 (≈ 4.31 µM)	2 (≈ 4.31 µM)	–	–	COc1ccncc1/C(Br)=C/c1ccc(N2C[C@H](CNC(C)=O)OC2=O)cc1F	–
8 (≈ 21.4 µM)	32 (≈ 85.7 µM)	4 (≈ 10.7 µM)	4 (≈ 10.7 µM)	4 (≈ 10.7 µM)	–	–	CC(=O)NC[C@H]1CN(c2ccc(/C=C(/F)c3cccnc3)c(F)c2)C(=O)O1	–
> 128	32 (≈ 63.3 µM)	> 128	> 128	64 (≈ 127 µM)	–	–	COc1ccc(C(C)C)cc1/C(Br)=C/c1ccc(N2C[C@H](CNC(C)=O)OC2=O)cc1F	–
4 (≈ 10.7 µM)	8 (≈ 21.4 µM)	0.25 (≈ 0.67 µM)	1 (≈ 2.68 µM)	0.5 (≈ 1.34 µM)	98	1.6	CC(=O)NC[C@H]1CN(c2ccc(/C=C(\F)c3cccnc3)c(F)c2)C(=O)O1	–

MIC (Staphylococcus aureus) [µg/mL]	MIC (Moraxella catarrhalis) [µg/mL]	MIC [1] [µg/mL]	MIC (Enterococcus faecium) [µg/mL]	MIC (Streptococcus pneumoniae) [µg/mL]	IC50 [2] [µM]	IC50 (Rattus norvegicus) [µM]	Compound	IC50 [3] [µM]
8 (≈ 18.4 µM)	16 (≈ 36.8 µM)	2 (≈ 4.61 µM)	1 (≈ 2.3 µM)	1 (≈ 2.3 µM)	186	14	CC(=O)NC[C@H]1CN(c2ccc(/C=C(\Br)c3ccncc3)c(F)c2)C(=O)O1	–
1 (≈ 2.36 µM)	1 (≈ 2.36 µM)	0.25 (≈ 0.591 µM)	0.5 (≈ 1.18 µM)	0.5 (≈ 1.18 µM)	–	–	CC(=O)NC[C@H]1CN(c2ccc(/C=C(\Br)c3ccco3)c(F)c2)C(=O)O1	–
8 (≈ 21.1 µM)	32 (≈ 84.6 µM)	1 (≈ 2.64 µM)	4 (≈ 10.6 µM)	2 (≈ 5.29 µM)	> 300	4.9	CC(=O)NC[C@H]1CN(c2ccc(/C=C(\F)c3nnn(C)n3)c(F)c2)C(=O)O1	–
4 (≈ 10.5 µM)	16 (≈ 42.1 µM)	2 (≈ 5.26 µM)	2 (≈ 5.26 µM)	16 (≈ 42.1 µM)	> 300	9.4	CC(=O)NC[C@H]1CN(c2ccc(/C=C/c3cncc(C#N)c3)c(F)c2)C(=O)O1	–
0.25 (≈ 0.546 µM)	1 (≈ 2.18 µM)	0.125 (≈ 0.273 µM)	0.125 (≈ 0.273 µM)	0.25 (≈ 0.546 µM)	> 150	24	CC(=O)NC[C@H]1CN(c2ccc(/C=C(\Br)c3cccc(C#N)c3)c(F)c2)C(=O)O1	–
2 (≈ 5.34 µM)	4 (≈ 10.7 µM)	1 (≈ 2.67 µM)	2 (≈ 5.34 µM)	1 (≈ 2.67 µM)	475	–	CC(=O)NC[C@H]1CN(c2ccc(/C=C(\F)c3cncnc3)c(F)c2)C(=O)O1	–
8 (≈ 18.3 µM)	64 (≈ 147 µM)	8 (≈ 18.3 µM)	8 (≈ 18.3 µM)	8 (≈ 18.3 µM)	–	–	CC(=O)NC[C@H]1CN(c2ccc(/C=C(\F)S(=O)(=O)c3ccccc3)c(F)c2)C(=O)O1	–
16 (≈ 34.9 µM)	128 (≈ 279 µM)	4 (≈ 8.73 µM)	4 (≈ 8.73 µM)	2 (≈ 4.36 µM)	> 150	36	CC(=O)NC[C@H]1CN(c2ccc(/C=C(\Br)c3ccccc3C#N)c(F)c2)C(=O)O1	–
4 (≈ 8.73 µM)	> 128	1 (≈ 2.18 µM)	2 (≈ 4.36 µM)	0.5 (≈ 1.09 µM)	> 150	76	CC(=O)NC[C@H]1CN(c2ccc(/C=C(\Br)c3ccc(C#N)cc3)c(F)c2)C(=O)O1	–
2 (≈ 4.32 µM)	4 (≈ 8.63 µM)	1 (≈ 2.16 µM)	0.5 (≈ 1.08 µM)	1 (≈ 2.16 µM)	> 150	8	CC(=O)NC[C@H]1CN(c2ccc(/C=C(\Br)c3cccc(CO)c3)c(F)c2)C(=O)O1	–
4 (≈ 8.4 µM)	16 (≈ 33.6 µM)	4 (≈ 8.4 µM)	2 (≈ 4.2 µM)	4 (≈ 8.4 µM)	–	–	CC(=O)NC[C@H]1CN(c2ccc(/C=C(\Br)c3cccc(C(N)=O)c3)c(F)c2)C(=O)O1	–
2 (≈ 4.61 µM)	8 (≈ 18.4 µM)	1 (≈ 2.3 µM)	2 (≈ 4.61 µM)	1 (≈ 2.3 µM)	121	12	CC(=O)NC[C@H]1CN(c2ccc(/C=C(\Br)c3cccnc3)c(F)c2)C(=O)O1	–
2 (≈ 5.27 µM)	8 (≈ 21.1 µM)	2 (≈ 5.27 µM)	2 (≈ 5.27 µM)	2 (≈ 5.27 µM)	< 9.4	–	CC(=O)NC[C@H]1CN(c2ccc(/C=C(\F)c3nccs3)c(F)c2)C(=O)O1	–
64 (≈ 135 µM)	128 (≈ 269 µM)	64 (≈ 135 µM)	32 (≈ 67.3 µM)	1 (≈ 2.1 µM)	–	–	CC(=O)NC[C@H]1CN(c2ccc(/C=C(\Br)c3ccc(C(C)=O)cc3)c(F)c2)C(=O)O1	–
2 (≈ 4.46 µM)	8 (≈ 17.8 µM)	1 (≈ 2.23 µM)	2 (≈ 4.46 µM)	2 (≈ 4.46 µM)	–	–	CC(=O)NC[C@H]1CN(c2ccc(/C=C(\Br)c3cccc(N)c3)c(F)c2)C(=O)O1	–
1 (≈ 2.18 µM)	2 (≈ 4.35 µM)	0.25 (≈ 0.544 µM)	< 0.125	≤ 0.125	> 300	1.3	CC(=O)NC[C@H]1CN(c2ccc(/C=C(\Br)c3cncc(C#N)c3)c(F)c2)C(=O)O1	–
16 (≈ 41.1 µM)	32 (≈ 82.2 µM)	4 (≈ 10.3 µM)	8 (≈ 20.5 µM)	8 (≈ 20.5 µM)	–	–	CC(=O)NC[C@H]1CN(c2ccc(/C=C(\F)c3cnc(N)nc3)c(F)c2)C(=O)O1	–

Compound	MIC (Staphylococcus aureus) [µg/mL]	MIC (Moraxella catarrhalis) [µg/mL]	MIC [1] [µg/mL]	MIC (Enterococcus faecium) [µg/mL]	MIC (Streptococcus pneumoniae) [µg/mL]	IC50 [2] [µM]	IC50 (Rattus norvegicus) [µM]	IC50 [3] [µM]
CC(=O)NC[C@H]1CN(c2ccc(N3CCOCC3)c(F)c2)C(=O)O1 [LINEZOLID]	–	4 (≈ 11.9 µM)	1 (≈ 2.96 µM)	2 (≈ 5.93 µM)	–	–	12	17
